Our source for the IC50, viability and selectivity ratio values is ChEMBL document CHEMBL3784919, “Design and synthesis of novel 5-aminosalicylate (5-ASA)-4-thiazolinone hybrid derivatives with promising antiproliferative activity” (Bioorg Med Chem Lett, 2016).

Tested on in one series: not listed separately
The series can be described thus: Antiproliferative activity against human HCT116 cells assessed as cell viability after 48 hrs by SRB assay. It counts as functional, cell-based. To be noted: HCT-116, 48 h. (In general: In SRB staining, fixed cells bind dye roughly in proportion to their protein.)
Usually IC50 stands for the concentration that inhibits the measured activity by half. For `COC(=O)c1cc(NC2=NC(=O)/C(=C/c3ccccc3O)S2)ccc1O`, the IC50 turned out to be 3.44 µM.
In the case of `COC(=O)c1cc(NC2=NC(=O)/C(=C/c3ccc(C)cc3)S2)ccc1O`, the IC50 amounted to 0.45 µM.
Still for that read-out and setting: under `COC(=O)c1cc(NC2=NC(=O)/C(=C/c3ccc(Br)cc3)S2)ccc1O` stands 5.58 µM.
On the same count and under the same terms, under `COC(=O)c1cc(NC2=NC(=O)/C(=C/c3ccc(N(C)C)cc3)S2)ccc1O` stands 0.31 µM; under `COc1cccc2c1C(=O)c1c(O)c3c(c(O)c1C2=O)C[C@@](O)(C(=O)CO)C[C@@H]3O[C@H]1C[C@H](N)[C@H](O)[C@H](C)O1` [DOXORUBICIN], 0.38 µM.

Tested on in the next series: not listed separately
The series can be described thus: Cytotoxicity against human F180 cells assessed as cell viability after 48 hrs by SRB assay. It counts as cell-based. Particulars: F180, 48 h.
Consider `COC(=O)c1cc(NC2=NC(=O)/C(=C/c3ccccc3O)S2)ccc1O`, for which the IC50 was greater than 10 µM.
Same read-out and setting: for `COC(=O)c1cc(NC2=NC(=O)/C(=C/c3ccc(C)cc3)S2)ccc1O` the value was 1.05 µM; for `COC(=O)c1cc(NC2=NC(=O)/C(=C/c3ccc(Br)cc3)S2)ccc1O`, 10 µM; for `COC(=O)c1cc(NC2=NC(=O)/C(=C/c3ccc(N(C)C)cc3)S2)ccc1O`, 0.94 µM.
Still for that read-out and setting: under `COc1cccc2c1C(=O)c1c(O)c3c(c(O)c1C2=O)C[C@@](O)(C(=O)CO)C[C@@H]3O[C@H]1C[C@H](N)[C@H](O)[C@H](C)O1` [DOXORUBICIN] stands 0.35 µM.

The subject of another series is MCF7. The experiment in a line: Antiproliferative activity against human MCF7 cells assessed as cell survival at 10 uM after 48 hrs by SRB assay. It counts as functional. To be noted: MCF7, 48 h, read-out: Survival. In a few lines: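 Human breast cancer MCF-7 cells were exposed once to a single compound concentration for 48 h. Vehicle controls received DMSO, added as 0.1%. Survival was read by sulforhodamine B staining and expressed as percent of cells remaining relative to the DMSO control, set at 100%, with SD.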
In the case of `COC(=O)c1cc(NC2=NC(=O)/C(=C/c3ccc([N+](=O)[O-])cc3)S2)ccc1O`, the viability at 10 µM is 73.9%.
`COC(=O)c1cc(NC2=NC(=O)/C(=C/c3cccc(Cl)c3)S2)ccc1O`: the viability at 10 µM came to 65.9%.
On the same count and under the same terms, under `COC(=O)c1cc(NC2=NC(=O)/C(=C/c3ccc(O)cc3)S2)ccc1O` stands 93.5%; under `COC(=O)c1cc(NC2=NC(=O)/C(=C/c3ccccc3Cl)S2)ccc1O`, 85%; under `COC(=O)c1cc(NC2=NC(=O)/C(=C/c3ccccc3O)S2)ccc1O`, 16.5%.
Regarding `COC(=O)c1cc(NC2=NC(=O)/C(=C/c3ccc(F)cc3)S2)ccc1O`, the viability at 10 µM is 86%.
As for `COC(=O)c1cc(NC2=NC(=O)/C(=C/c3ccc(Cl)cc3)S2)ccc1O`, the viability at 10 µM was 28%.
The same measure, in the same setting: under `COC(=O)c1cc(NC2=NC(=O)/C(=C/c3cccc([N+](=O)[O-])c3)S2)ccc1O` stands 82.2%; under `COC(=O)c1cc(NC2=NC(=O)/C(=C/c3ccc(OC)c(OC)c3)S2)ccc1O`, 26.6%.
`COC(=O)c1cc(NC2=NC(=O)/C(=C/c3ccc(C)cc3)S2)ccc1O`: the viability at 10 µM is 17.8%.
On the same count and under the same terms, for `COC(=O)c1cc(NC2=NC(=O)CS2)ccc1O` the value was 97%; for `COC(=O)c1cc(NC2=NC(=O)/C(=C/c3cc(OC)c(OC)c(OC)c3)S2)ccc1O`, 73.3%; for `COC(=O)c1cc(NC2=NC(=O)/C(=C/c3ccccc3)S2)ccc1O`, 67.8%.
Same read-out and setting: under `COC(=O)c1cc(NC2=NC(=O)/C(=C/c3ccccc3OC)S2)ccc1O` stands 70%.
Consider `COC(=O)c1cc(NC2=NC(=O)/C(=C/c3ccc(Br)cc3)S2)ccc1O`, for which the viability at 10 µM worked out at 19%.
As for `COC(=O)c1cc(NC2=NC(=O)/C(=C/c3ccc(N(C)C)cc3)S2)ccc1O`, the viability at 10 µM worked out at 16.2%.
Regarding `COC(=O)c1cc(NC2=NC(=O)/C(=C/c3ccc4c(c3)OCO4)S2)ccc1O`, the viability at 10 µM was 28%.
The same measure, in the same setting: for `COC(=O)c1cc(NC2=NC(=O)/C(=C/c3cccc(Br)c3)S2)ccc1O` the value was 68%; for `COC(=O)c1cc(NC2=NC(=O)/C(=C/c3ccc(OC)cc3)S2)ccc1O`, 26%.
Same read-out and setting: for `COc1cccc2c1C(=O)c1c(O)c3c(c(O)c1C2=O)C[C@@](O)(C(=O)CO)C[C@@H]3O[C@H]1C[C@H](N)[C@H](O)[C@H](C)O1` [DOXORUBICIN] the value was 4%.

The next series relates to HeLa. The experiment in a line: Antiproliferative activity against human HeLa cells assessed as cell viability after 48 hrs by SRB assay.
Conditions: not given
It counts as functional, cell-based.
Consider `COC(=O)c1cc(NC2=NC(=O)/C(=C/c3ccccc3O)S2)ccc1O`, for which the IC50 was determined as 1.39 µM.
On the same count and under the same terms, under `COC(=O)c1cc(NC2=NC(=O)/C(=C/c3ccc(C)cc3)S2)ccc1O` stands 0.085 µM; under `COC(=O)c1cc(NC2=NC(=O)/C(=C/c3ccc(Br)cc3)S2)ccc1O`, 3.48 µM.
In the case of `COC(=O)c1cc(NC2=NC(=O)/C(=C/c3ccc(N(C)C)cc3)S2)ccc1O`, the IC50 amounted to 0.18 µM.
With `COc1cccc2c1C(=O)c1c(O)c3c(c(O)c1C2=O)C[C@@](O)(C(=O)CO)C[C@@H]3O[C@H]1C[C@H](N)[C@H](O)[C@H](C)O1` [DOXORUBICIN], the IC50 was 0.1 µM.

For a further series, the system named is A549. The series can be described thus: Antiproliferative activity against human A549 cells assessed as cell viability after 48 hrs by SRB assay. It counts as functional, cell-based. Particulars: A549, 48 h.
As to `COC(=O)c1cc(NC2=NC(=O)/C(=C/c3ccccc3O)S2)ccc1O`, the IC50 is greater than 10 µM.
As to `COC(=O)c1cc(NC2=NC(=O)/C(=C/c3ccc(C)cc3)S2)ccc1O`, the IC50 was 2.2 µM.
With `COC(=O)c1cc(NC2=NC(=O)/C(=C/c3ccc(Br)cc3)S2)ccc1O`, the IC50 was determined as 8.3 µM.
The same measure, in the same setting: for `COC(=O)c1cc(NC2=NC(=O)/C(=C/c3ccc(N(C)C)cc3)S2)ccc1O` the value was 2.4 µM.
Same read-out and setting: under `COc1cccc2c1C(=O)c1c(O)c3c(c(O)c1C2=O)C[C@@](O)(C(=O)CO)C[C@@H]3O[C@H]1C[C@H](N)[C@H](O)[C@H](C)O1` [DOXORUBICIN] stands 0.45 µM.

The test system of a further series is MCF7. The experiment in a line: Antiproliferative activity against human MCF7 cells assessed as cell viability after 48 hrs by SRB assay. It counts as functional, cell-based. To be noted: MCF7, 48 h.
With `COC(=O)c1cc(NC2=NC(=O)/C(=C/c3ccccc3O)S2)ccc1O`, the IC50 was determined as 0.5 µM.
As for `COC(=O)c1cc(NC2=NC(=O)/C(=C/c3ccc(C)cc3)S2)ccc1O`, the IC50 stood at 0.41 µM.
Same read-out and setting: under `COC(=O)c1cc(NC2=NC(=O)/C(=C/c3ccc(Br)cc3)S2)ccc1O` stands 0.07 µM; under `COC(=O)c1cc(NC2=NC(=O)/C(=C/c3ccc(N(C)C)cc3)S2)ccc1O`, 0.63 µM.

Tested on in another series: not listed separately
The experiment in a line: Ratio of compound IC50 to doxorubicin IC50 for human F180 cells. It counts as ADME, cell-based. To be noted: read-out: Ratio IC50.
`COC(=O)c1cc(NC2=NC(=O)/C(=C/c3ccc(Br)cc3)S2)ccc1O`: the selectivity ratio was 28.
